Bioassay records deposited in PubChem by Johns Hopkins Ion Channel Center.
Shown are actives, neighbours in structure and some others; about 2.3% of the full set was active somewhere.
TRPC6 activator – activates the mouse TRPC6 cation channel. Q61143. B-score at 10 µM. HEK293-TRPC6 membrane potential dye fluorescence; hits give high values. actives 0.13% (n = 310,000);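 active means B-score of the integrated fluorescence ratio above library mean plus 3 SD, and starting fluorescence ratio within library mean plus 5 SD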;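 further: higher score means more depolarization so channel activation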
Target sequence (Q61143 whole entry, looked up): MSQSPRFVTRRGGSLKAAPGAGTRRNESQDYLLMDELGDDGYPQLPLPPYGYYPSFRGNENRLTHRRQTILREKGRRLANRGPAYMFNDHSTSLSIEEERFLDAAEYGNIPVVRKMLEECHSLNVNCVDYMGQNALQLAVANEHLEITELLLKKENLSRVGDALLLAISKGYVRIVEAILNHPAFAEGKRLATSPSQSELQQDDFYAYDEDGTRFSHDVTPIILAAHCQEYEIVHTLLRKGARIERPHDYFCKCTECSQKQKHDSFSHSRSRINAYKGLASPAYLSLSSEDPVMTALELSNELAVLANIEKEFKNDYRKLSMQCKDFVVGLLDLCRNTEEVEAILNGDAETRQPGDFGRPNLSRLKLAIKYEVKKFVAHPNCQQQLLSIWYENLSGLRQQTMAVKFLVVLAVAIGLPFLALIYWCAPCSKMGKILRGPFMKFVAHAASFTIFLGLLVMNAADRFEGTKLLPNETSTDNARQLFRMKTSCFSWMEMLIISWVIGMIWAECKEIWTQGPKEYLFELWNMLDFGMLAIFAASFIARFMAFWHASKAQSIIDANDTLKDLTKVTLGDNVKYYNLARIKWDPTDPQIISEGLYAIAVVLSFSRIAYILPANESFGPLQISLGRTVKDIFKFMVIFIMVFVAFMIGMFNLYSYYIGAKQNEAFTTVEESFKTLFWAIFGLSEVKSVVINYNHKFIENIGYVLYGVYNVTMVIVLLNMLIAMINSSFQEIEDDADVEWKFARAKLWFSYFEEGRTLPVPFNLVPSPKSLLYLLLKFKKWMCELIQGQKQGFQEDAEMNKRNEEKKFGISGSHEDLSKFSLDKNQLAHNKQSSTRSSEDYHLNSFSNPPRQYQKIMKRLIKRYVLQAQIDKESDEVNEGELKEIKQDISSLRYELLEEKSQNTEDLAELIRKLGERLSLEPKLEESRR
TRPC4 block – blocks the mouse TRPC4 cation channel; AID 2247; actives 0.39% (n = 300,000); Q9QUQ5; HEK293 TRPC4beta/mu-opioid, DAMGO-evoked Fluo4 calcium flux; hits give low values; B-score at 10 µM;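 active means B-score over 3 SD under the library average, no early fluorescence shift, positive overall ratio signal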
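test system = HEK293 cells with stable TRPC4beta plus mu-opioid receptor expression | detection = Fluo4 Ca2+ flux fluorescence | read-out = integrated fluorescence ratio relative to baseline, converted to per-well B score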
TRPC4 PAM – TRPC4 (mouse) allosteric potentiation; Q9QUQ5; HEK293 TRPC4beta/mu-opioid, DAMGO EC20, Fluo-4 Ca2+ flux; hits give high values; B-score at 10 µM; actives 0.42% (n = 310,000); AID 2227;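 active means B-score of calcium response area above 5 SD of library B-scores, with initial fluorescence ratio within 5 SD of library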;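 further: B-score of integrated fluorescence ratio over time as area under calcium response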
TRPC4 act – TRPC4 (mouse) channel activation; Q9QUQ5; HEK293 TRPC4beta/mu-opioid, Fluo4 calcium fluorescence; hits give high values; B-score at 10 µM; actives 0.49% (n = 310,000); AID 2237;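 active means B-score above 5 SD of library B-scores, and initial fluorescence ratio not above library mean plus 5 SD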;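 further: positive B-score marks a calcium rise read as TRPC4 activation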
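Assay system – TRPC4beta and mu-opioid receptor HEK293 stable cells · Measured by – Fluo4 fluorescence, kinetic · Schedule – dye loading 45 min room temperature, 110 s kinetic read · Read-out – B-scored integrated calcium fluorescence ratio · Controls – buffer and maximal DAMGO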
TRPC6 inh – mouse TRPC6 channel inhibition | HEK293-TRPC6, membrane potential dye, ACh-evoked depolarization; hits give low values | B-score at 10 µM | actives 1.1% (n = 310,000) | AID 2553;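 active means B-score under library mean minus 3 SD, initial fluorescence not abnormally high, positive integrated signal ratio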;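 further: B-score derived from integrated fluorescence ratio over the kinetic read; more negative B-score means stronger inhibition of depolarization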
TRPC4 spec 2 – second check of whether TRPC6 inhibitors also affect mouse TRPC4. shares compounds with TRPC6 inh. HEK293 TRPC4/MOR, membrane potential dye fluorescence; channel activated by saturating DAMGO dose. AID 2776. inhibition, % at 10 µM. actives 42% (n = 920);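 active means compounds whose fluorescence signal differed from control wells by over 3 SD, either direction, in both duplicate plates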
TRPC4 spec – selectivity of TRPC6 inhibitors: effect on mouse TRPC4. shares compounds with TRPC6 inh. HEK293 TRPC4/mu-opioid, membrane potential fluorescence. activity change, negative = inhibition, % at 10 µM. actives 61% (n = 920);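 active means rise or fall in signal beyond 3 SD of buffer-only wells in both replicate plates, either sign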;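 further: integrated kinetic ratio of fluorescence range over baseline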
HEK293 MPD ctr 2-1 – parental HEK293 nonspecific activity of TRPC6 inhibitors, second screen; shares compounds with TRPC6 inh; parental HEK293 membrane potential dye fluorescence; maximal acetylcholine challenge after compound addition; signal change vs control, % at 10 µM; actives 31% (n = 920);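 active means membrane potential signal moving either way by over 3 SD of the maximum-effect control, in both duplicate plates, meaning non-specific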
HEK293 MPD ctr-1 – counter-screen for TRPC6 inhibitors: effect in parental HEK293 cells. shares compounds with TRPC6 inh. parental HEK293 membrane potential dye fluorescence. membrane potential signal change, % at 10 µM. actives 60% (n = 920);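 active means membrane potential signal shifting up or down by more than 3 SD of buffer-only wells, on both duplicate plates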
HEK293 MPD ctr-2 – counter-screen for TRPC6 modulators: effect in parental HEK293 cells | shares compounds with TRPC6 inh | membrane potential dye fluorescence | membrane potential signal change, % at 10 µM | actives 51% (n = 2,400) | AID 488924;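 active means membrane potential signal moves up or down beyond 5 SD from buffer-only wells, on both duplicate plates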
HEK293 MPD ctr 2-2 – second counter-screen for TRPC6 modulators: effect in parental HEK293 cells. actives 14% (n = 2,400). inhibition, % at 10 µM. shares compounds with TRPC6 inh. membrane potential dye fluorescence; after compound, maximal acetylcholine stimulation. AID 488926;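 active means membrane potential signal drops by more than 5 SD from the mean control signal, in both duplicate plates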;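 further: plate controls were acetylcholine ECmax control wells for no effect and buffer only wells for full effect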
TRPC4 ctr mod – tests whether TRPC6 modulators also affect mouse TRPC4 | shares compounds with TRPC6 inh | HEK293 TRPC4/mu-opioid, membrane potential fluorescence | percent change from control (negative = decrease, positive = increase), % at 10 µM | actives 69% (n = 2,400) | AID 488927;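 active means membrane potential signal moved up or down beyond 5 SD of buffer control wells, in both duplicate plates, actives on both sides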;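 further: plate controls were assay buffer wells for no effect and DAMGO maximal-effect wells for full effect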
TRPC4 ctr inh 2 – mouse TRPC4 off-target activity of TRPC6 modulators, second screen. actives 55% (n = 2,400). HEK293 TRPC4/mu-opioid, membrane potential dye fluorescence; stimulated with maximal-effect DAMGO. shares compounds with TRPC6 inh. inhibition, % at 10 µM;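 active means drop in membrane potential signal beyond 5 SD of the control wells in both duplicate plates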;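 further: TRPC4 counter screen for TRPC6 hits run under conditions tuned for TRPC6 not TRPC4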
TRPC6 block conf – mouse TRPC6 inhibitor confirmation; shares compounds with TRPC6 inh; HEK293-TRPC6, membrane potential dye, ACh-evoked depolarization; inhibition, % at 10 µM; actives 43% (n = 3,300);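 active means fluorescence ratio falls more than 5 SD below the full-stimulation control mean, in both duplicate runs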;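 further: integrated fluorescence ratio of peak minus minimum over baseline after agonist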
TRPC6 act confirm – mouse TRPC6 activator confirmation; activation, % at 10 µM; shares compounds with TRPC6 inh; AID 488961; actives 11% (n = 2,800); HEK293-TRPC6 membrane potential dye fluorescence, FDSS;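 active means ratio signal rise beyond 5 SD above unstimulated control wells' mean, seen in both duplicate runs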;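 further: plate controls were buffer EC0 wells for no effect and acetylcholine ECmax response for full effect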
* hit, by the source's call; i = inactive; / = no result given.

SMILES	TRPC6 activator	TRPC4 block	TRPC4 PAM	TRPC4 act	TRPC6 inh	HEK293 MPD ctr-2	HEK293 MPD ctr 2-2	TRPC4 ctr mod	TRPC4 ctr inh 2	TRPC6 block conf	TRPC6 act confirm	others
Cc1c(C)n(Cc2ccccc2)c2ncnc(NCCN(C)C)c12	i	i	i	i	-7.1*	/	/	/	/	i	i	TRPC4 spec 2=i;TRPC4 spec=-17%*;HEK293 MPD ctr 2-1=i;HEK293 MPD ctr-1=-277%*
CC(O)CNCCNCc1c(OCc2ccccc2)ccc2ccccc12 (stereo not drawn)	i	i	i	i	-7.9*	/	/	/	/	66%*	i	TRPC4 spec 2=28%*;TRPC4 spec=-9.5%*;HEK293 MPD ctr 2-1=i;HEK293 MPD ctr-1=i
CCn1c(SCC(=O)Nc2ccc3c(c2)n(C)c(=O)n3C)nnc1-c1ccncc1	12*	i	i	i	i	246%*	i	36%*	i	i	118%*
CC(C)N1CCN(C(=O)c2ccc(OC3CCN(CCc4ccccc4)CC3)cc2)CC1	i	i	i	i	i	/	/	/	/	/	/
CCCn1c2c(c(=N)c3c1CCC3)CCC2	i	i	i	i	-8.1*	/	/	/	/	i	i	TRPC4 spec 2=78%*;TRPC4 spec=-28%*;HEK293 MPD ctr 2-1=12%*;HEK293 MPD ctr-1=-578%*
COc1ccc(N2CC(C(=O)N3CCN(c4ccccc4)CC3)CC2=O)cc1 (stereo not drawn)	i	i	i	i	i	/	/	/	/	/	/
COc1ccc(N2CCN(CC(O)COc3ccc(C)c(C)c3)CC2)cc1 (stereo not drawn)	i	i	i	i	-6.1*	i	i	i	48%*	i	i
c1ccc(Nc2nc(NCC3CCCO3)c3ccccc3n2)cc1 (stereo not drawn)	i	-6*	i	i	-8.8*	/	/	/	/	53%*	i	TRPC4 spec 2=31%*;TRPC4 spec=-15%*;HEK293 MPD ctr 2-1=i;HEK293 MPD ctr-1=-135%*
O=C(N/N=C/c1ccccc1)c1ccc(N2CCCC2=O)cc1	i	i	i	i	i	/	/	/	/	/	/
Cc1ccc(C(=O)NCCc2nnc3ccc(NCc4ccc5c(c4)OCO5)nn23)cc1	i	i	i	i	i	/	/	/	/	/	/
Cc1ccccc1C(OCCN(C(C)C)C(C)C)c1ccccc1 (stereo not drawn)	i	i	i	i	-5*	209%*	88%*	44%*	44%*	80%*	/
COc1ccc(NC(=O)CN(C)C(=O)c2cc(C)on2)cc1	i	i	i	i	-5.7*	i	i	i	i	i	i
CCN(CC)S(=O)(=O)c1ccc(N2CCOCC2)c(NC(=O)c2ccccc2)c1	i	i	i	i	i	/	/	/	/	/	/
CS(=O)(=O)N(CC(=O)NCCSCc1c(F)cccc1Cl)c1cccc([N+](=O)[O-])c1	i	i	i	i	i	/	/	/	/	/	/
Cc1sc2ncnc(N(C)Cc3cccs3)c2c1C	i	i	i	i	i	/	/	/	/	/	/
CCC(C(=O)NC1CCCCC1)n1c(SCc2cccc(F)c2)nc2ccncc21 (stereo not drawn)	i	i	i	i	-5.1*	i	i	i	i	i	i
Cn1cc(CN2CCC(n3nccc3NC(=O)c3ccccc3Cl)CC2)c2ccccc21	i	i	i	i	-5.6*	i	i	i	70%*	i	i
COc1cc(CCC(=O)N2CCN(c3cccc(C)c3C)CC2)cc(OC)c1OC	i	i	i	i	i	/	/	/	/	/	/
O=C1COc2ccccc2N1Cc1ccc(Cl)cc1	i	i	i	i	i	/	/	/	/	/	/
COCCNC(=O)CN(C(=O)CCC(=O)Nc1ccccn1)c1ccc(C)cc1C	i	i	i	i	i	/	/	/	/	/	/
CCN(CC)CCCNC(=O)c1cc2nc3c(c(C(F)(F)F)n2n1)CCc1ccccc1-3	i	i	i	i	-6.7*	/	/	/	/	i	i	TRPC4 spec 2=65%*;TRPC4 spec=i;HEK293 MPD ctr 2-1=i;HEK293 MPD ctr-1=0.8%*
Nc1c2c(nc3ccccc13)CCC2	i	-5*	i	i	-7*	-279%*	i	-42%*	70%*	i	i
Cc1nc(N2CCN(Cc3ccccc3)CC2)nc2c1CCC2	i	i	i	i	i	/	/	/	/	/	/
CC(C)(C)C(=O)Nc1ccc(S(=O)(=O)N2CCCC2)cc1	i	i	i	i	i	/	/	/	/	/	/
COc1cc(CNCCc2ccccc2F)ccc1OCc1ccc(Cl)nc1	i	i	i	i	-7.7*	/	/	/	/	60%*	i	TRPC4 spec 2=48%*;TRPC4 spec=i;HEK293 MPD ctr 2-1=226%*;HEK293 MPD ctr-1=3.9%*
CC(C)Oc1ccc(C(=O)NC2CCCCC2)cc1	i	i	i	i	i	/	/	/	/	/	/
O=C(CC12CC3CC(CC(C3)C1)C2)NC(=S)NCc1ccco1	i	i	i	i	i	/	/	/	/	/	/
CC1=Nc2ccccc2/C1=C/c1nc(-c2ccc(C)s2)oc1O	i	i	i	i	i	/	/	/	/	/	/
